E-sel inducer: E-selectin induction on HUVECs; HUVEC E-selectin immunofluorescence imaging; normalized: neutral wells 0, TNF-alpha wells 100; actives 0.37% (n = 260,000); AID 686992; activation, % at 7.58 µM;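 active = mean E-selectin-positive cell signal at least 10% of the positive control, reached in at least 60% of replicates, without over 20% cell loss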
Target sequence (P16581 whole entry, looked up): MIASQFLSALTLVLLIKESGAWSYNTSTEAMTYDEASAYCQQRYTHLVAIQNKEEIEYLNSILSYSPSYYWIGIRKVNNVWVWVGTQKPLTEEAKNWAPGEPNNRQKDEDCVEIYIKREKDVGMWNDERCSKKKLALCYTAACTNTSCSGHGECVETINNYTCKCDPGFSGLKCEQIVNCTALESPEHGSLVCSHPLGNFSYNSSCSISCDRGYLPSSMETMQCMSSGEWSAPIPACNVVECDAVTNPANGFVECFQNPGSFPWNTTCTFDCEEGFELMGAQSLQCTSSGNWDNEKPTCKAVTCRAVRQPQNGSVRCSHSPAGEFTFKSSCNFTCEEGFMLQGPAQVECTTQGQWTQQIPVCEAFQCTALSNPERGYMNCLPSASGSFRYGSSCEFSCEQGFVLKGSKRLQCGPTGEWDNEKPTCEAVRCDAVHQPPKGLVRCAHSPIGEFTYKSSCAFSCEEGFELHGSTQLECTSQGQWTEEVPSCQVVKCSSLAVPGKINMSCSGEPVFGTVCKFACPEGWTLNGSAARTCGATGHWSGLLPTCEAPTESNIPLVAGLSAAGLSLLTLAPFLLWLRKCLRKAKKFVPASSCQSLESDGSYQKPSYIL
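Test system: HUVEC | Signal: Immunofluorescence imaging | Read-out: Percent E-selectin-positive cells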
S100A4 MyoIIA: blocks human S100A4 binding to myosin IIA peptide; P26447; S100A4/TAMRA-MyoIIA peptide fluorescence polarization; inhibition, % at 10.7 µM; actives 0.14% (n = 360,000); AID 652163;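 active = mean inhibition of at least 70% across replicates, with every replicate also reaching that level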
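Assay system: human S100A4 monomer with TAMRA-labelled myosin IIA peptide / Buffer or medium: Calcium-containing HEPES buffer, pH 7.2 / Reagent: TAMRA-labelled myosin IIA heavy-chain peptide probe, 5 nM / Compound: one dose per compound / Timing: polarization read 5 min after assay mix addition, stable 5–60 min / Benchmarks: neutral control DMSO, positive control TFP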
FGF22 binding: shifts melting point of recombinant human FGF22; actives 1.5% (n = 340,000); activity (Tm shift, normalised), % at 9.99 µM; AID 651658; Q9HCT0; recombinant FGF22 thermal shift, SYPRO orange fluorescence; percent of sucrose octasulfate shift, DMSO zero;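 active = mean Tm shift, scaled 0 neutral to 100 positive control, at about 1.3% or above, every replicate too, limit read from the data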
HIV Env fusion: inhibitors of HIV Env-mediated cell fusion; inhibition, % at 12.3 µM; HeLa-JRFL Env/CEM21 cell fusion, luciferase; actives 1.1% (n = 360,000); AID 651610;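 active = mean replicate inhibition score of at least 50 and every replicate individually at or above 50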
CFTR F508del cor: correctors of CFTR F508del function in bronchial epithelial cells; AID 720511; CFBE cells, YFP halide quenching; stimulated with forskolin plus potentiator P3; % fluorescence drop versus neutral controls; activity (quench increase), % at 7.58 µM; actives 0.36% (n = 350,000);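 active = mean added fluorescence quench of at least 8% versus neutral control, with both replicates also reaching 8%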;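 also: cells transiently co-express mutant CFTR-F508del with the halide-sensitive YFP; corrector assay measuring rescue of mutant channel to the surface after 24 h compound exposure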
A number is an active result; [ ] = another dose, or the depositor's remark. Compounds with a hit are over-represented: about 2.7% of the library has one in this group of screens.

`COCOCCn1cc(CN2CCS(=O)(=O)N(Cc3ccc(-c4ccc(Cl)cc4)cc3)C(C)C2=O)nn1` (stereo not given) gave S100A4 MyoIIA inactive, FGF22 binding inactive, HIV Env fusion 57 and CFTR F508del cor inactive.
Screening C[C@H](CO)N1C[C@H](C)[C@H](CN(C)Cc2ccc(Oc3ccccc3)cc2)Oc2c(NS(C)(=O)=O)cccc2C1=O returned E-sel inducer 31, S100A4 MyoIIA inactive, FGF22 binding inactive and CFTR F508del cor inactive.
For Cc1noc(C)c1S(=O)(=O)N(C)C[C@H]1Oc2ccc(NS(C)(=O)=O)cc2CC(=O)N([C@@H](C)CO)C[C@H]1C the results were E-sel inducer 28, S100A4 MyoIIA inactive, FGF22 binding inactive, HIV Env fusion inactive and CFTR F508del cor inactive.
For COC(=O)CSc1nc(C)c(C)c(C)c1C(N)=O the results were E-sel inducer inactive, S100A4 MyoIIA inactive, FGF22 binding 43, HIV Env fusion inactive and CFTR F508del cor inactive.
For CC1CCCCN1C(=O)CCc1nnc(Cc2c[nH]c3ccccc23)o1 (stereo not given) the results were S100A4 MyoIIA inactive, FGF22 binding 43.7, HIV Env fusion inactive and CFTR F508del cor inactive.
`COc1ccc(NC(=O)N(C)C[C@H]2Oc3ccc(NC(=O)Cc4cn(C)c5ccccc45)cc3CC(=O)N([C@H](C)CO)C[C@@H]2C)cc1` gave E-sel inducer inactive, S100A4 MyoIIA inactive, FGF22 binding inactive, HIV Env fusion inactive and CFTR F508del cor inactive.
`Cc1noc(C)c1NC(=O)Nc1ccc2c(c1)CC(=O)N([C@@H](C)CO)C[C@H](C)[C@@H](CN(C)S(=O)(=O)c1ccccc1)O2` gave E-sel inducer 49.5, S100A4 MyoIIA inactive, FGF22 binding inactive, HIV Env fusion inactive and CFTR F508del cor inactive.
For COc1ccc(NC(=O)C2CCCN2S(=O)(=O)c2ccc3c(c2)CCC(=O)N3)cc1Cl (stereo not given) the results were E-sel inducer inactive, S100A4 MyoIIA inactive, FGF22 binding inactive, HIV Env fusion 85 and CFTR F508del cor inactive.
For COc1ccccc1CN1[C@@H](CO)[C@@H]2c3ccccc3N(C(=O)c3cccnc3)C[C@@H]21 the results were E-sel inducer inactive, S100A4 MyoIIA inactive, FGF22 binding inactive and CFTR F508del cor inactive.
O=c1cc(-c2ccc([N+](=O)[O-])cc2)c2ccc(O)cc2o1 was read as E-sel inducer inactive, S100A4 MyoIIA inactive, FGF22 binding 45, HIV Env fusion inactive and CFTR F508del cor inactive.
`COCc1cc(CN2CCCC(CNC(=O)c3ccc(F)cc3)C2)ccc1OC` (stereo not given) gave S100A4 MyoIIA inactive, FGF22 binding inactive, HIV Env fusion inactive and CFTR F508del cor inactive.
Screening C[C@@H]1CN([C@@H](C)CO)S(=O)(=O)c2ccc(-c3cccc(F)c3)cc2O[C@@H]1CN(C)S(=O)(=O)c1ccc(F)cc1 returned E-sel inducer inactive, S100A4 MyoIIA inactive, FGF22 binding inactive, HIV Env fusion 59[16.7 µM] and CFTR F508del cor inactive.
C[C@H](CO)N1C[C@H](C)[C@H](CN(C)S(C)(=O)=O)Oc2ccc(NC(=O)Nc3cccc4ccccc34)cc2CC1=O was read as E-sel inducer inactive, S100A4 MyoIIA inactive, FGF22 binding inactive, HIV Env fusion inactive and CFTR F508del cor inactive.
CN(c1ccc(O)cc1)c1nc(-c2cccs2)cs1 was read as E-sel inducer inactive, S100A4 MyoIIA inactive, FGF22 binding inactive, HIV Env fusion inactive and CFTR F508del cor 13.
Screening Cc1cc(C)nc(NC(N)=NC(C)c2ccccc2)n1 (stereo not given) returned E-sel inducer 185, S100A4 MyoIIA inactive, FGF22 binding inactive, HIV Env fusion inactive and CFTR F508del cor inactive.
Screening CC(=O)Nc1nc(COc2ccccc2)cs1 returned HIV Env fusion inactive.
For CC(C)CC#Cc1ccc2c(c1)O[C@@H](CN(C)C(=O)C1CCC1)[C@H](C)CN([C@H](C)CO)S2(=O)=O the results were E-sel inducer inactive, S100A4 MyoIIA inactive, FGF22 binding inactive, HIV Env fusion inactive and CFTR F508del cor inactive.
Screening C[C@H](CO)N1C[C@H](C)[C@H](CN(C)C(=O)Nc2ccccc2)Oc2ccc(N(C)C)cc2CC1=O returned S100A4 MyoIIA inactive, FGF22 binding inactive, HIV Env fusion inactive and CFTR F508del cor inactive.
`COc1cc2cc(CN(CCCN3CCOCC3)Cc3nnnn3Cc3ccccc3)c(=O)[nH]c2cc1OC` gave E-sel inducer inactive, S100A4 MyoIIA inactive, FGF22 binding inactive, HIV Env fusion inactive and CFTR F508del cor inactive.
O=C(/C=C/c1ccccc1Cl)Nc1ccccc1 was read as E-sel inducer inactive, S100A4 MyoIIA inactive, FGF22 binding 1.5, HIV Env fusion inactive and CFTR F508del cor inactive.
For Cc1noc(C)c1S(=O)(=O)N(C)C[C@@H]1OCCCC[C@H](C)Oc2ccc(NC(=O)Nc3ccc(C(F)(F)F)cc3)cc2C(=O)N([C@H](C)CO)C[C@H]1C the results were E-sel inducer inactive, S100A4 MyoIIA inactive, FGF22 binding inactive, HIV Env fusion 70[16.7 µM] and CFTR F508del cor inactive.
Screening O=C(Nc1cccc(F)c1)N[C@@H]1CC[C@H](CCNS(=O)(=O)c2cccc(Cl)c2)O[C@H]1CO returned E-sel inducer inactive, S100A4 MyoIIA inactive, FGF22 binding inactive, HIV Env fusion 67[16.7 µM] and CFTR F508del cor inactive.
Screening O=C(O)C[C@@H]1C=C[C@H](NC(=O)CCN2CCCCC2)[C@@H](CO)O1 returned E-sel inducer inactive, S100A4 MyoIIA inactive and CFTR F508del cor inactive.
CCc1cccc(NC(=O)C2CC2c2ccccc2)c1 (stereo not given) was read as S100A4 MyoIIA inactive, FGF22 binding inactive, HIV Env fusion inactive and CFTR F508del cor inactive.
`C=CCN1C(=O)/C(=C2/Sc3ccc(OC)cc3N2C)SC1=Nc1ccccc1` gave E-sel inducer inactive, S100A4 MyoIIA inactive, FGF22 binding 43.2, HIV Env fusion inactive and CFTR F508del cor inactive.
CN(C)C(=O)C[C@@H]1C[C@@H]2c3cc(NC(=O)Nc4ccccc4)ccc3O[C@@H]2[C@@H](CO)O1 was read as E-sel inducer inactive, FGF22 binding inactive, HIV Env fusion inactive and CFTR F508del cor inactive.
O=C(OCc1ccccc1)c1cc(S(=O)(=O)N2CCCCC2)ccc1N1CCOCC1 was read as E-sel inducer inactive, S100A4 MyoIIA inactive, FGF22 binding inactive, HIV Env fusion inactive and CFTR F508del cor inactive.
C[C@@H]1CCCCO[C@@H](CN(C)S(C)(=O)=O)[C@@H](C)CN([C@H](C)CO)C(=O)c2cc(NC(=O)CCCN(C)C)ccc2O1 was read as E-sel inducer 49, S100A4 MyoIIA inactive, FGF22 binding inactive, HIV Env fusion inactive and CFTR F508del cor inactive.

High-throughput results as filed in PubChem BioAssay.
